Source: ChEMBL document CHEMBL5030538 (J Med Chem, 2021)
pIC50, pKi: −log10 of the molar value. Activity calls are given as the source filed them. The rule behind the calls is not given here.

Assays:
[1] = Displacement of [3H]-DTG from sigma 2 receptor in guinea pig brain membranes after 120 mins by microbeta scintillation counting method
HREC [2] = assay: Antimigratory activity against VEGF-A stimulated HREC assessed as wound closure at 5 uM measured after 48 hrs by wound closure assay; type: functional, tissue-based; conditions: Homo sapiens
Outline: (§1)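 Primary HREC grown to confluence were scratched to make a 1 mm wound and washed with PBS. They were then incubated 48 h at 37 °C in complete medium with 80 ng/mL VEGF-A and 5 μM compound, alone or with 2 μM PTZ or 2 μM AC927. Wounds were photographed by phase contrast at 0, 24 and 48 h, and closure taken as the distance both fronts moved into the wound. Mean ± SEM of three independent experiments, three wells each.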

HREC [3] = assay: Antimigratory activity against VEGF-A stimulated HREC assessed as wound closure at 5 uM in presence of PTZ measured after 48 hrs by wound closure assay; type: functional, tissue-based; conditions: Homo sapiens
Outline: as §1

HREC [4] = assay: Antiangiogenic activity against HREC cells assessed as inhibition of tube formation measured after 24 hrs by matrigel based tube formation assay; type: functional, cell-based; conditions: Homo sapiens
HREC [5] = assay: Antimigratory activity against VEGF-A stimulated HREC assessed as inhibition of cell motility at 5 uM in presence of AC927 measured after 48 hrs by wound closure assay; type: functional; conditions: Homo sapiens
Outline: as §1

[6] = Antiproliferative activity against VEGF-A stimulated human retinal endothelial cell assessed as reduction in cell viability measured after 24 hrs by MTT assay; type: functional; conditions: HREC
[7] = Antiangiogenic activity against VEGF-A stimulated human retinal endothelial cell assessed as cell proliferation measured after 48 hrs by crystal violet assay; type: functional; conditions: HREC
Outline: (§2)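 They were then treated at 5 μM with or without 80 ng/mL VEGF-A, with DMSO as vehicle. Cells were PBS-washed, fixed in 4% paraformaldehyde, stained with 0.5% crystal violet in 20% methanol, extracted with 10% acetic acid and read at 570/590 nm. Proliferation is given as % of vehicle; triplicate.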

[8] = Antiproliferative activity against VEGF-A stimulated human retinal endothelial cell assessed as reduction in cell viability measured after 72 hrs by MTT assay; type: functional; conditions: HREC
[9] = Antiangiogenic activity against VEGF-A stimulated Human endothelial cell assessed as cell proliferation measured after 72 hrs by crystal violet assay; type: functional, tissue-based
[10] = Antiproliferative activity against VEGF-A stimulated human retinal endothelial cell assessed as reduction in cell viability measured after 48 hrs by MTT assay; type: functional; conditions: HREC
[11] = Antiangiogenic activity against VEGF-A stimulated human retinal endothelial cell assessed as cell proliferation measured after 24 hrs by crystal violet assay; type: functional; conditions: HREC
Outline: as §2

Row | Structure (SMILES) | pKi [1] | Activity (HREC [2]) | Activity (HREC [4]) | Activity (HREC [5]) | pIC50 [7] | pIC50 [9] | other results
1 | O[C@H](CCCN1CCC(O)(c2ccc(Cl)cc2)CC1)c1ccc(F)cc1 | 7.49 |  |  |  |  |  | 
2 | CCCC(CCC)C(=O)O[C@H](CCCN1CCC(O)(c2ccc(Cl)cc2)CC1)c1ccc(F)cc1 |  | Active | Active | inactive |  |  | Activity (HREC [3]): inactive
3 | CCCC(CCC)C(=O)OC(CCCN1CCC(O)(c2ccc(Cl)cc2)CC1)c1ccc(F)cc1 (racemic) | 6.91 | Active | Active |  |  |  | 
4 | CCCC(CCC)C(=O)O[C@@H](CCCN1CCC(O)(c2ccc(Cl)cc2)CC1)c1ccc(F)cc1 |  | Active | Active | inactive |  |  | 
5 | OC(CCCN1CCC(O)(c2ccc(Cl)cc2)CC1)c1ccc(F)cc1 (racemic) [HYDROXYHALOPERIDOL] |  |  |  |  | 3.89 | 4.16 | pIC50 [6]: < 3.70; pIC50 [8]: 4.16; pIC50 [10]: 3.89
6 | CCCC(CCC)C(=O)O [VALPROIC ACID] |  |  |  |  | 2.84 | 2.86 | pIC50 [11]: 2.91
